Test results as given in ChEMBL document CHEMBL3871280, “Bis(N-amidinohydrazones) and N-(amidino)-N'-aryl-bishydrazones: New classes of antibacterial/antifungal agents” (Bioorg Med Chem, 2017).
In brackets after ≈: the same amount, converted by molar mass.

What was measured:
[1] = test system: Mycolicibacterium smegmatis; test: Antimycobacterial activity against Mycobacterium smegmatis MC2 155; assay type: functional; details: str. MC2 155
In short: (§1)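 Values were set in μM and converted to μg/mL for presentation. Amikacin, ampicillin and ofloxacin served as positive controls.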

[2] = test system: Listeria monocytogenes; test: Antibacterial activity against Listeria monocytogenes ATCC 19115; assay type: functional
[3] = test system: Enterobacter cloacae; test: Antibacterial activity against Enterobacter cloacae ATCC 13047; assay type: functional; details: subsp. cloacae ATCC 13047
[4] = test system: Escherichia coli; test: Antibacterial activity against Escherichia coli MC1061; assay type: functional; in short: as §1
[5] = test system: Klebsiella pneumoniae; test: Antibacterial activity against Klebsiella pneumoniae ATCC 27736; assay type: functional
[6] = test system: Acinetobacter baumannii; test: Antibacterial activity against Acinetobacter baumannii ATCC 19606; assay type: functional
[7] = test system: Enterococcus; test: Antibacterial activity against vancomycin-resistant Enterococcus; assay type: functional; in short: as §1
[8] = test system: Pseudomonas aeruginosa; test: Antibacterial activity against Pseudomonas aeruginosa ATCC 27853; assay type: functional
[9] = test system: Staphylococcus aureus; test: Antibacterial activity against methicillin-resistant Staphylococcus aureus; assay type: functional; in short: as §1
[10] = Antibacterial activity against Salmonella enterica ATCC 14028; assay type: functional
[11] = test system: Bacillus subtilis; test: Antibacterial activity against Bacillus subtilis 168; assay type: functional; details: subsp. subtilis str. 168
[12] = Antifungal activity against fluconazole/itraconazole/voriconazole-susceptible Candida albicans ATCC 2310; assay type: functional
[13] = Antifungal activity against fluconazole/itraconazole/voriconazole-susceptible Candida albicans ATCC 2876; assay type: functional
[14] = Antifungal activity against fluconazole/itraconazole/voriconazole-resistant Candida albicans ATCC 10231; assay type: functional
[15] = Cytotoxicity against human BEAS2B cells assessed as reduction in cell survival; assay type: toxicity, cell-based; details: beas-2b
[16] = Antifungal activity against fluconazole/itraconazole/voriconazole-resistant Candida albicans ATCC 90819; assay type: functional
[17] = Cytotoxicity against human A549 cells assessed as reduction in cell survival; assay type: toxicity, cell-based
[18] = test system: Candida albicans; test: Antifungal activity against Candida albicans ATCC 1003; assay type: functional
[19] = Antifungal activity against fluconazole/itraconazole/voriconazole-resistant Candida albicans ATCC 1237; assay type: functional
[20] = Antifungal activity against fluconazole/itraconazole/voriconazole-resistant Candida albicans ATCC 64124; assay type: functional

SMILES | MIC [1] | MIC [2] | MIC [3] | MIC [4] | MIC [5] | MIC [6] | MIC [7] | MIC [8] | MIC [9] | MIC [10] | MIC [11] | MIC [12] | MIC [13] | MIC [14] | IC50 [15] | MIC [16] | IC50 [17] | MIC [18] | MIC [19] | MIC [20]
CC1(C)S[C@@H]2[C@H](NC(=O)[C@H](N)c3ccccc3)C(=O)N2[C@H]1C(=O)O [AMPICILLIN] | > 250 µM | 250 µM (≈ 87.4 µg/mL) | > 250 µM | > 250 µM | > 250 µM | > 250 µM | 250 µM (≈ 87.4 µg/mL) | > 250 µM | 250 µM (≈ 87.4 µg/mL) | 250 µM (≈ 87.4 µg/mL) | > 250 µM |  |  |  |  |  |  |  |  | 
Cl.N#Cc1ccc(N/N=C/c2ccc(-c3ccc(/C=N/NC(=N)N)cc3)cc2)cc1 | 15.6 to 31.3 µM | 7.8 µM | 500 µM | 62.5 to 125 µM | 15.6 to 31.3 µM | 15.6 to 31.3 µM | 2 to 3.9 µM | 31.3 to 62.5 µM | 15.6 µM | 15.6 µM | 31.3 µM | 37.3 µM | 37.3 µM | 37.3 µM | 1.9 µg/mL | 37.3 µM | 4.2 µg/mL | 18.7 µM | 37.3 µM | 74.9 µM
Cl.Cl.N=C(N)N/N=C/c1ccc(-c2cccc(/C=N/NC(=N)N)c2)cc1 | 1 µM | 1 µM | > 500 µM | > 500 µM | > 500 µM | > 500 µM | 3.9 µM | > 500 µM | 3.9 µM | > 500 µM | > 500 µM | 9.9 µM | 9.9 µM | 9.9 µM | 5.7 µg/mL | 9.9 µM | 13.9 µg/mL | 9.9 µM | 9.9 µM | 9.9 µM
NCC[C@H](O)C(=O)N[C@@H]1C[C@H](N)[C@@H](O[C@H]2O[C@H](CN)[C@@H](O)[C@H](O)[C@H]2O)[C@H](O)[C@H]1O[C@H]1O[C@H](CO)[C@@H](O)[C@H](N)[C@H]1O [AMIKACIN] | 15.6 µM (≈ 9.14 µg/mL) | 3.9 µM (≈ 2.28 µg/mL) | 62.5 µM (≈ 36.6 µg/mL) | 31.3 µM (≈ 18.3 µg/mL) | 31.3 µM (≈ 18.3 µg/mL) | 31.3 µM (≈ 18.3 µg/mL) | 125 µM (≈ 73.2 µg/mL) | 62.5 µM (≈ 36.6 µg/mL) | 31.3 µM (≈ 18.3 µg/mL) | 3.9 to 7.8 µM (≈ 2.28 to 4.57 µg/mL) | 3.9 to 15.6 µM (≈ 2.28 to 9.14 µg/mL) |  |  |  |  |  |  |  |  | 
Cl.N=C(N)N/N=C/c1ccc(-c2ccc(/C=N/Nc3ccc(F)cc3F)cc2)cc1 | 2 to 3.9 µM | 2 to 3.9 µM | > 500 µM | > 500 µM | > 500 µM | > 500 µM | 3.9 µM | > 500 µM | 3.9 µM | > 500 µM | > 500 µM | 9.1 µM | 9.1 µM | 2.3 µM | 5.8 µg/mL | 18.2 µM | 4.8 µg/mL | 4.5 µM | 9.1 µM | 9.1 µM
C/C(=N\NC(=N)N)c1ccc(Oc2ccc(/C(C)=N/NC(=N)N)cc2)cc1.Cl.Cl | 125 to 250 µM | 62.5 µM | 250 µM | 125 µM | 62.5 µM | 62.5 µM | 3.9 µM | 62.5 µM | 125 µM | 125 µM | 125 µM | 17.8 µM | 8.9 µM | 17.8 µM | 2.9 µg/mL | 17.8 µM | 3.9 µg/mL | 17.8 µM | 17.8 µM | 17.8 µM
Cl.Cl.N=C(N)N/N=C/c1ccc(-c2ccc(/C=N/NC(=N)N)cc2)cc1 | > 500 µM | 1 µM | > 500 µM | > 500 µM | > 500 µM | > 500 µM | 2 µM | > 500 µM | 3.9 µM | > 500 µM | > 500 µM | > 79.2 µM | 19.7 µM | 39.5 µM | 3 µg/mL | > 79.2 µM | 6.6 µg/mL | 19.7 µM | 39.5 µM | > 79.2 µM
N=C(N)N/N=C/c1ccc(-c2ccc(/C=N/Nc3ccc(Cl)cc3Cl)cc2)cc1 | 3.9 µM (≈ 1.66 µg/mL) | 7.8 µM (≈ 3.32 µg/mL) | > 500 µM | > 500 µM | > 500 µM | > 500 µM | 7.8 µM (≈ 3.32 µg/mL) | > 500 µM | 7.8 µM (≈ 3.32 µg/mL) | > 500 µM | > 500 µM | 16.8 µM (≈ 7.15 µg/mL) | 33.8 µM (≈ 14.4 µg/mL) | 16.8 µM (≈ 7.15 µg/mL) |  | 67.8 µM (≈ 28.8 µg/mL) |  | 16.8 µM (≈ 7.15 µg/mL) | 33.8 µM (≈ 14.4 µg/mL) | 67.8 µM (≈ 28.8 µg/mL)
C/C(=N\NC(=N)N)c1ccc(/C(C)=N/NC(=N)N)cc1 | > 500 µM | 250 µM (≈ 68.6 µg/mL) | > 500 µM | > 500 µM | 500 µM (≈ 137 µg/mL) | 500 µM (≈ 137 µg/mL) | 125 µM (≈ 34.3 µg/mL) | 250 µM (≈ 68.6 µg/mL) | > 500 µM | 250 to 500 µM (≈ 68.6 to 137 µg/mL) | 250 µM (≈ 68.6 µg/mL) | > 90.1 µM | > 90.1 µM | > 90.1 µM |  | > 90.1 µM |  | > 90.1 µM | > 90.1 µM | 90.1 µM (≈ 24.7 µg/mL)
C/C(=N\NC(=N)N)c1ccc(-c2ccc(/C(C)=N/Nc3ccccc3Cl)cc2)cc1 | 500 µM (≈ 209 µg/mL) | 62.5 to 125 µM (≈ 26.2 to 52.4 µg/mL) | 500 µM (≈ 209 µg/mL) | 500 µM (≈ 209 µg/mL) | 62.5 to 125 µM (≈ 26.2 to 52.4 µg/mL) | 62.5 µM (≈ 26.2 µg/mL) | 3.9 µM (≈ 1.63 µg/mL) | 500 µM (≈ 209 µg/mL) | 125 µM (≈ 52.4 µg/mL) | 62.5 to 125 µM (≈ 26.2 to 52.4 µg/mL) | 62.5 to 125 µM (≈ 26.2 to 52.4 µg/mL) | 34.3 µM (≈ 14.4 µg/mL) | 34.3 µM (≈ 14.4 µg/mL) | 34.3 µM (≈ 14.4 µg/mL) |  | 34.3 µM (≈ 14.4 µg/mL) |  | 34.3 µM (≈ 14.4 µg/mL) | 34.3 µM (≈ 14.4 µg/mL) | 68.7 µM (≈ 28.8 µg/mL)
C[C@@H]1[C@H](O)[C@@H](C)/C=C/C=C/C=C/C=C/C=C/C=C/C=C/[C@H](O[C@@H]2O[C@H](C)[C@@H](O)[C@H](N)[C@@H]2O)C[C@@H]2O[C@](O)(C[C@@H](O)C[C@@H](O)[C@H](O)CC[C@@H](O)C[C@@H](O)CC(=O)O[C@H]1C)C[C@H](O)[C@H]2C(=O)O [AMPHOTERICIN B] |  |  |  |  |  |  |  |  |  |  |  |  |  |  | 17.7 µg/mL (≈ 19.2 µM) |  | 18.2 µg/mL (≈ 19.7 µM) |  |  | 2.1 to 4.2 µM (≈ 1.94 to 3.88 µg/mL)
CC1COc2c(N3CCN(C)CC3)c(F)cc3c(=O)c(C(=O)O)cn1c23 (stereo not given) [OFLOXACIN] | 15.6 µM (≈ 5.64 µg/mL) | 1 µM (≈ 0.361 µg/mL) | ≤ 0.5 µM | 3.9 to 7.8 µM (≈ 1.41 to 2.82 µg/mL) | 15.6 to 31.3 µM (≈ 5.64 to 11.3 µg/mL) | ≤ 0.5 µM | 7.8 µM (≈ 2.82 µg/mL) | 3.9 µM (≈ 1.41 µg/mL) | 1 µM (≈ 0.361 µg/mL) | 15.6 to 31.3 µM (≈ 5.64 to 11.3 µg/mL) | ≤ 0.5 µM |  |  |  |  |  |  |  |  | 
